Measured values from ChEMBL document CHEMBL1165950, “Design and synthesis of new potent anticancer pyrazoles with high FLT3 kinase inhibitory selectivity” (Bioorg Med Chem, 2010).

Assays:
Assay type in all cases: functional
U-251 = assay: Cytotoxicity against human U251 cells assessed as cell growth at 100 nM after 48 hrs by sulforhodamine B assay; conditions: U-251, 48 h, read-out: Activity
DU-145 = assay: Cytotoxicity against human DU145 cells assessed as cell growth at 0.001 uM after 48 hrs by sulforhodamine B assay; conditions: DU-145, 48 h, read-out: Activity
MDA-MB-468 [1] = assay: Cytotoxicity against human MDA-MB-468 cells assessed as cell growth at 100 nM after 48 hrs by sulforhodamine B assay; conditions: MDA-MB-468, 48 h, read-out: Activity
HOP-92 [2] = assay: Cytotoxicity against human HOP92 cells assessed as cell growth at 1 uM after 48 hrs by sulforhodamine B assay; conditions: HOP-92, 48 h, read-out: Activity
LOX IMVI = assay: Cytotoxicity against human LOXIMVI cells assessed as cell growth at 10 uM; conditions: read-out: Activity
Summary of the method: (§1)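 NCI-60 screen: cells grown in RPMI 1640 with 5% FBS and 2 mM L-glutamine, plated at 5000–40,000 cells/well according to doubling time, and preincubated 24 h at 37 °C, 5% CO2. The single 10 µM dose (DMSO stock) was added, then incubated 48 h. Cells were TCA-fixed and stained with 0.4% SRB, read at 515 nm, and growth % calculated against time-zero and control plates.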

SK-MEL-28 = assay: Cytotoxicity against human SK-MEL-28 cells assessed as cell growth at 10 uM; conditions: read-out: Activity; summary of the method: as §1
OVCAR-5 [3] = assay: Cytotoxicity against human OVCAR5 cells assessed as cell growth at 10 uM; conditions: read-out: Activity; summary of the method: as §1
[4] = Cytotoxicity against human […] cells assessed as cell growth at 0.001 uM after 48 hrs by sulforhodamine B assay; conditions: read-out: Activity
NCI-H322M = assay: Cytotoxicity against human NCI-H322M cells assessed as cell growth at 1 uM after 48 hrs by sulforhodamine B assay; conditions: read-out: Activity
HOP-92 [5] = assay: Cytotoxicity against human HOP92 cells assessed as cell growth at 0.001 uM after 48 hrs by sulforhodamine B assay; conditions: HOP-92, 48 h, read-out: Activity
EKVX = assay: Cytotoxicity against human EKVX cells assessed as cell growth at 0.01 uM after 48 hrs by sulforhodamine B assay; conditions: read-out: Activity
HOP-62 = assay: Cytotoxicity against human HOP62 cells assessed as cell growth at 0.01 uM after 48 hrs by sulforhodamine B assay; conditions: HOP-62, 48 h, read-out: Activity
UACC-257 = assay: Cytotoxicity against human UACC257 cells assessed as cell growth at 1 uM after 48 hrs by sulforhodamine B assay; conditions: UACC-257, 48 h, read-out: Activity
OVCAR-5 [6] = assay: Cytotoxicity against human OVCAR5 cells assessed as cell growth at 0.01 uM after 48 hrs by sulforhodamine B assay; conditions: OVCAR-5, 48 h, read-out: Activity
ACHN = assay: Cytotoxicity against human ACHN cells assessed as cell growth at 0.001 uM after 48 hrs by sulforhodamine B assay; conditions: read-out: Activity
Summary of the method: (§2)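 NCI-60 five-dose screen. Cells were grown in RPMI 1640 with 5% FBS and 2 mM L-glutamine, plated at 5000–40,000 cells/well and preincubated for 24 h. Time-zero plates were TCA-fixed. DMSO-solubilized drug was added at five concentrations (10-fold or ½-log serial dilutions) for 48 h at 37 °C, 5% CO2. Cells were TCA-fixed, stained with 0.4% SRB and read at 515 nm. Percent growth used time-zero, control and test absorbances.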

KM12 = assay: Growth inhibition of human KM12 cells after 48 hrs by sulforhodamine B assay; conditions: KM12, 48 h; for CC50: read-out: LC50 (the source's name)
Summary of the method: (§3)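 NCI 60-cell screen, five-dose mode. Cells grown in RPMI 1640 with 5% FBS and 2 mM L-glutamine and plated at 5000-40,000 cells/well according to doubling time. After 24 h preincubation, a Tz plate was TCA-fixed. Five concentrations (10-fold or 1/2 log dilutions) were applied for 48 h at 37 °C. SRB staining read at 515 nm. IC50 taken from [(Ti-Tz)/(C-Tz)]×100 = 50.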

IGROV-1 = assay: Growth inhibition of human IGROV1 cells after 48 hrs by sulforhodamine B assay; conditions: IGROV-1, 48 h; for CC50: read-out: LC50 (the source's name); summary of the method: as §3
MDA-MB-231 = assay: Cytotoxicity against human MDA-MB-231 cells assessed as cell growth at 0.01 uM after 48 hrs by sulforhodamine B assay; conditions: MDA-MB-231, 48 h, read-out: Activity
[7] = Cytotoxicity against human Hs 578T cells assessed as cell growth at 0.01 uM after 48 hrs by sulforhodamine B assay; conditions: read-out: Activity
HL-60(TB) = assay: Cytotoxicity against human HL-60(TB) cells assessed as cell growth at 100 nM after 48 hrs by sulforhodamine B assay; conditions: HL-60, 48 h, read-out: Activity
Summary of the method: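 NCI 60-cell panel. Cells are grown in RPMI 1640 with 5% FBS and 2 mM L-glutamine, seeded at 5000–40,000 cells/well according to doubling time, and preincubated 24 h. Time-zero plates are TCA-fixed. Compound from DMSO stock is given at five 10-fold or 1/2-log concentrations for 48 h at 37 °C, 5% CO2. Suspension cells are fixed with 80% TCA (final 16%) and SRB-stained, with absorbance at 515 nm. Percent growth is derived from Tz, control and test readings.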

A549 = assay: Cytotoxicity against human A549 cells assessed as cell growth at 100 nM after 48 hrs by sulforhodamine B assay; conditions: A549, 48 h, read-out: Activity; summary of the method: as §2
PC-3 = assay: Growth inhibition of human PC3 cells after 48 hrs by sulforhodamine B assay; conditions: PC-3, 48 h; summary of the method: as §3
NCI-H522 [8] = assay: Cytotoxicity against human NCI-H522 cells assessed as cell growth at 10 uM; conditions: read-out: Activity; summary of the method: as §1
HCT-116 = assay: Cytotoxicity against human HCT116 cells assessed as cell growth at 10 uM; conditions: read-out: Activity
Summary of the method: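 Single-dose NCI-60 screen at 10 µM. Cells were grown in RPMI 1640 with 5% FBS and 2 mM L-glutamine, then treated for 48 h at 37 °C. Protein was measured by SRB staining with absorbance at 515 nm. Percentage growth was recorded, and inhibition percentage was calculated as 100 minus growth percentage.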

MDA-MB-468 [9] = assay: Cytotoxicity against human MDA-MB-468 cells assessed as cell growth at 1 uM after 48 hrs by sulforhodamine B assay; conditions: MDA-MB-468, 48 h, read-out: Activity
CCRF-CEM = assay: Cytotoxicity against human CCRF-CEM cells assessed as cell growth at 10 uM after 48 hrs by sulforhodamine B assay; conditions: read-out: Activity; summary of the method: as §2
NCI-H522 [10] = assay: Cytotoxicity against human NCI-H522 cells assessed as cell growth at 10 uM after 48 hrs by sulforhodamine B assay; conditions: NCI-H522, 48 h, read-out: Activity
Malme-3M = assay: Cytotoxicity against human MALME-3M cells assessed as cell growth at 10 uM after 48 hrs by sulforhodamine B assay; conditions: read-out: Activity
OVCAR-3 = assay: Cytotoxicity against human OVCAR-3 cells assessed as cell growth at 10 uM after 48 hrs by sulforhodamine B assay; conditions: OVCAR-3, 48 h, read-out: Activity

SMILES	growth at 0.1 µM (U-251) [%]	growth at 0.001 µM (DU-145) [%]	growth at 0.1 µM (MDA-MB-468 [1]) [%]	growth at 1 µM (HOP-92 [2]) [%]	growth at 10 µM (LOX IMVI) [%]	growth at 10 µM (SK-MEL-28) [%]	growth at 10 µM (OVCAR-5 [3]) [%]	growth at 0.001 µM [4] [%]	growth at 1 µM (NCI-H322M) [%]	growth at 0.001 µM (HOP-92 [5]) [%]	growth at 0.01 µM (EKVX) [%]	growth at 0.01 µM (HOP-62) [%]	growth at 1 µM (UACC-257) [%]	growth at 0.01 µM (OVCAR-5 [6]) [%]	growth at 0.001 µM (ACHN) [%]	GI50 (KM12) [µM]	TGI (KM12) [µM]	CC50 (KM12) [µM]	GI50 (IGROV-1) [µM]	TGI (IGROV-1) [µM]	also measured
COc1cc(C)cc(-c2c(-c3ccnc(-c4ccc(C(C)=O)cc4)c3)cnn2CC#N)c1	89	109	68	-9	58.8	62	95	95	69	84	97	81	38	70	100	2.87	> 100	> 100	3.57	> 100	CC50 (IGROV-1): > 100 µM; growth at 0.01 µM (MDA-MB-231): 95%; growth at 0.01 µM [7]: 98%; growth at 0.1 µM (HL-60(TB)): 88%; growth at 0.1 µM (A549): 83%; GI50 (PC-3): 3.59 µM; LC50 (concentration giving 50% net cell kill) (PC-3): > 100 µM; TGI (PC-3): > 100 µM; growth at 10 µM (NCI-H522 [8]): 45%; growth at 10 µM (HCT-116): 23.4%; growth at 1 µM (MDA-MB-468 [9]): -48%; growth at 10 µM (CCRF-CEM): 14%; growth at 10 µM (NCI-H522 [10]): -10%; growth at 10 µM (Malme-3M): 43%; growth at 10 µM (OVCAR-3): -17%
Cc1cc(O)cc(-c2nn(CC#N)cc2-c2ccnc(-c3ccc(Oc4ccccc4)cc3)c2)c1	88	104	88	-67	16.6	63.3	96.8	97	35	74	94	108	-7	72	98	1.92	4.87	15.3	1.74	3.75	CC50 (IGROV-1): 8.07 µM; growth at 0.01 µM (MDA-MB-231): 84%; growth at 0.01 µM [7]: 91%; growth at 0.1 µM (HL-60(TB)): 92%; growth at 0.1 µM (A549): 87%; GI50 (PC-3): 2.15 µM; LC50 (concentration giving 50% net cell kill) (PC-3): 62 µM; TGI (PC-3): 7.37 µM; growth at 10 µM (NCI-H522 [8]): 36%; growth at 10 µM (HCT-116): 25.7%; growth at 1 µM (MDA-MB-468 [9]): -62%; growth at 10 µM (CCRF-CEM): 14%; growth at 10 µM (NCI-H522 [10]): -93%; growth at 10 µM (Malme-3M): -72%; growth at 10 µM (OVCAR-3): -100%
COc1cc(C)cc(-c2nn(CC#N)cc2-c2ccnc(-c3ccc(N(C)C)cc3)c2)c1	16	103	-18	9	5.2	32.4	55.9	104	52	102	89	99	48	93	95	0.31	1.62	25.5	0.402	30.1	CC50 (IGROV-1): > 100 µM; growth at 0.01 µM (MDA-MB-231): 94%; growth at 0.01 µM [7]: 100%; growth at 0.1 µM (HL-60(TB)): -3%; growth at 0.1 µM (A549): 36%; GI50 (PC-3): 0.363 µM; LC50 (concentration giving 50% net cell kill) (PC-3): > 100 µM; TGI (PC-3): > 100 µM; growth at 10 µM (NCI-H522 [8]): -14.9%; growth at 10 µM (HCT-116): -31.6%; growth at 1 µM (MDA-MB-468 [9]): -55%; growth at 10 µM (CCRF-CEM): 10%; growth at 10 µM (NCI-H522 [10]): -64%; growth at 10 µM (Malme-3M): 5%; growth at 10 µM (OVCAR-3): -42%
Cc1cc(O)cc(-c2nn(CC#N)cc2-c2ccnc(-c3ccc(N(C)C)cc3)c2)c1	91	103	77	25	33.7	38.1	111	96	38	80	86	89	31	91	94	1.63	7.66	29.2	3.91	24.8	CC50 (IGROV-1): > 100 µM; growth at 0.01 µM (MDA-MB-231): 98%; growth at 0.01 µM [7]: 95%; growth at 0.1 µM (HL-60(TB)): 98%; growth at 0.1 µM (A549): 95%; GI50 (PC-3): 3.77 µM; LC50 (concentration giving 50% net cell kill) (PC-3): > 100 µM; TGI (PC-3): 47.2 µM; growth at 10 µM (NCI-H522 [8]): 14.5%; growth at 10 µM (HCT-116): 12.3%; growth at 1 µM (MDA-MB-468 [9]): -50%; growth at 10 µM (CCRF-CEM): 7%; growth at 10 µM (NCI-H522 [10]): -57%; growth at 10 µM (Malme-3M): -19%; growth at 10 µM (OVCAR-3): -70%
COc1cc(C)cc(-c2nn(CC#N)cc2-c2ccc(-c3cccc(C(C)=O)c3)nc2)c1	95	110	9	-4	25.4	44.7	91.3	100	24	84	99	83	34	68	93	2.23	13.9	> 100	2.73	10.4	CC50 (IGROV-1): > 100 µM; growth at 0.01 µM (MDA-MB-231): 96%; growth at 0.01 µM [7]: 100%; growth at 0.1 µM (HL-60(TB)): 66%; growth at 0.1 µM (A549): 91%; GI50 (PC-3): 3.45 µM; LC50 (concentration giving 50% net cell kill) (PC-3): > 100 µM; TGI (PC-3): > 100 µM; growth at 10 µM (NCI-H522 [8]): -3.15%; growth at 10 µM (HCT-116): 10.3%; growth at 1 µM (MDA-MB-468 [9]): -42%; growth at 10 µM (CCRF-CEM): 12%; growth at 10 µM (NCI-H522 [10]): -40%; growth at 10 µM (Malme-3M): -1%; growth at 10 µM (OVCAR-3): -64%
